# Tested on: U2OS
# Experiment: Multiplex assay against U2OS
# Type: toxicity, cell-based
# Conditions: human
# In short: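 Live cells were stained at seeding with Hoechst33342, BioTracker Green Microtubule Cytoskeleton Dye, MitoTracker Red and Annexin V Alexa Fluor 680, then imaged on a CQ1 microscope at 37°C and 5% CO2 after compound addition. CellPathfinder machine-learning gating split cells into Hoechst high-intensity objects or normal cells. Normal cells were split into healthy, pyknosed or fragmented nuclei, and pyknosed cells into mitotic or apoptotic. Tubulin, mitochondrial-mass and membrane-permeability phenotypes are per cents of healthy-nucleus cells.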
# [1] = 12 h, 1 µM, compound concentration 1 uM, replicate 1
# [2] = 12 h, 1 µM, compound concentration 1 uM, replicate 2
# [3] = 12 h, 10 µM, compound concentration 10 uM, replicate 1
# [4] = 12 h, 10 µM, compound concentration 10 uM, replicate 2
# [5] = 24 h, 1 µM, compound concentration 1 uM, replicate 1
# [6] = 24 h, 1 µM, compound concentration 1 uM, replicate 2
# [7] = 24 h, 10 µM, compound concentration 10 uM, replicate 1
# [8] = 24 h, 10 µM, compound concentration 10 uM, replicate 2
# [9] = 48 h, 1 µM, compound concentration 1 uM, replicate 1
# [10] = 48 h, 1 µM, compound concentration 1 uM, replicate 2
# [11] = 48 h, 10 µM, compound concentration 10 uM, replicate 1
# [12] = 48 h, 10 µM, compound concentration 10 uM, replicate 2
smiles,measurement,setting,value
COc1cccc([C@@H](C)NCCCc2ccccc2Cl)c1.Cl [TECALCET HYDROCHLORIDE],Population Apoptotic (%),[1],50%
same,Population Fragmented Nuclei (%),[1],22%
same,Population Healthy Nuclei (%),[1],72%
same,Population Hoechst High Intensity Objects (%),[1],32%
same,Population Membrane Permeable-Phenotype (%),[1],3%
same,Population Mitochondria Different-Phenotype (%),[1],34%
same,Population Mitotic Cells (%),[1],50%
same,Population Normal (%),[1],67%
same,Population Pyknosed Nuclei (%),[1],5%
same,Population Tubulin-Different-Phenotype (%),[1],30%
same,Total Cell Count,[1],188
same,Population Apoptotic (%),[2],16%
same,Population Fragmented Nuclei (%),[2],10%
same,Population Healthy Nuclei (%),[2],81%
same,Population Hoechst High Intensity Objects (%),[2],10%
same,Population Membrane Permeable-Phenotype (%),[2],6%
same,Population Mitochondria Different-Phenotype (%),[2],20%
same,Population Mitotic Cells (%),[2],83%
same,Population Normal (%),[2],89%
same,Population Pyknosed Nuclei (%),[2],8%
same,Population Tubulin-Different-Phenotype (%),[2],18%
same,Total Cell Count,[2],70
same,Population Apoptotic (%),[3],62%
same,Population Fragmented Nuclei (%),[3],11%
same,Population Healthy Nuclei (%),[3],64%
same,Population Hoechst High Intensity Objects (%),[3],8%
same,Population Membrane Permeable-Phenotype (%),[3],6%
same,Population Mitochondria Different-Phenotype (%),[3],86%
same,Population Mitotic Cells (%),[3],37%
same,Population Normal (%),[3],91%
same,Population Pyknosed Nuclei (%),[3],23%
same,Population Tubulin-Different-Phenotype (%),[3],90%
same,Total Cell Count,[3],53
same,Population Apoptotic (%),[4],41%
same,Population Fragmented Nuclei (%),[4],7%
same,Population Healthy Nuclei (%),[4],75%
same,Population Hoechst High Intensity Objects (%),[4],5%
same,Population Membrane Permeable-Phenotype (%),[4],18%
same,Population Mitochondria Different-Phenotype (%),[4],90%
same,Population Mitotic Cells (%),[4],58%
same,Population Normal (%),[4],94%
same,Population Pyknosed Nuclei (%),[4],17%
same,Population Tubulin-Different-Phenotype (%),[4],96%
same,Total Cell Count,[4],83
same,Population Apoptotic (%),[5],44%
same,Population Fragmented Nuclei (%),[5],22%
same,Population Healthy Nuclei (%),[5],57%
same,Population Hoechst High Intensity Objects (%),[5],26%
same,Population Membrane Permeable-Phenotype (%),[5],3%
same,Population Mitochondria Different-Phenotype (%),[5],30%
same,Population Mitotic Cells (%),[5],55%
same,Population Normal (%),[5],73%
same,Population Pyknosed Nuclei (%),[5],20%
same,Population Tubulin-Different-Phenotype (%),[5],19%
same,Total Cell Count,[5],239
same,Population Apoptotic (%),[6],77%
same,Population Fragmented Nuclei (%),[6],8%
same,Population Healthy Nuclei (%),[6],80%
same,Population Hoechst High Intensity Objects (%),[6],8%
same,Population Membrane Permeable-Phenotype (%),[6],6%
same,Population Mitochondria Different-Phenotype (%),[6],6%
same,Population Mitotic Cells (%),[6],22%
same,Population Normal (%),[6],91%
same,Population Pyknosed Nuclei (%),[6],10%
same,Population Tubulin-Different-Phenotype (%),[6],12%
same,Total Cell Count,[6],95
same,Population Apoptotic (%),[7],50%
same,Population Fragmented Nuclei (%),[7],12%
same,Population Healthy Nuclei (%),[7],63%
same,Population Hoechst High Intensity Objects (%),[7],12%
same,Population Membrane Permeable-Phenotype (%),[7],10%
same,Population Mitochondria Different-Phenotype (%),[7],81%
same,Population Mitotic Cells (%),[7],50%
same,Population Normal (%),[7],87%
same,Population Pyknosed Nuclei (%),[7],23%
same,Population Tubulin-Different-Phenotype (%),[7],79%
same,Total Cell Count,[7],61
same,Population Apoptotic (%),[8],35%
same,Population Fragmented Nuclei (%),[8],8%
same,Population Healthy Nuclei (%),[8],70%
same,Population Hoechst High Intensity Objects (%),[8],8%
same,Population Membrane Permeable-Phenotype (%),[8],24%
same,Population Mitochondria Different-Phenotype (%),[8],91%
same,Population Mitotic Cells (%),[8],64%
same,Population Normal (%),[8],91%
same,Population Pyknosed Nuclei (%),[8],20%
same,Population Tubulin-Different-Phenotype (%),[8],92%
same,Total Cell Count,[8],97
same,Population Apoptotic (%),[9],83%
same,Population Fragmented Nuclei (%),[9],29%
same,Population Healthy Nuclei (%),[9],60%
same,Population Hoechst High Intensity Objects (%),[9],20%
same,Population Membrane Permeable-Phenotype (%),[9],8%
same,Population Mitochondria Different-Phenotype (%),[9],34%
same,Population Mitotic Cells (%),[9],16%
same,Population Normal (%),[9],79%
same,Population Pyknosed Nuclei (%),[9],10%
same,Population Tubulin-Different-Phenotype (%),[9],14%
same,Total Cell Count,[9],378
same,Population Apoptotic (%),[10],63%
same,Population Fragmented Nuclei (%),[10],6%
same,Population Healthy Nuclei (%),[10],84%
same,Population Hoechst High Intensity Objects (%),[10],7%
same,Population Membrane Permeable-Phenotype (%),[10],12%
same,Population Mitochondria Different-Phenotype (%),[10],15%
same,Population Mitotic Cells (%),[10],36%
same,Population Normal (%),[10],92%
same,Population Pyknosed Nuclei (%),[10],9%
same,Population Tubulin-Different-Phenotype (%),[10],18%
same,Total Cell Count,[10],153
same,Population Apoptotic (%),[11],77%
same,Population Fragmented Nuclei (%),[11],18%
same,Population Healthy Nuclei (%),[11],54%
same,Population Hoechst High Intensity Objects (%),[11],11%
same,Population Membrane Permeable-Phenotype (%),[11],7%
same,Population Mitochondria Different-Phenotype (%),[11],55%
same,Population Mitotic Cells (%),[11],22%
same,Population Normal (%),[11],88%
same,Population Pyknosed Nuclei (%),[11],27%
same,Population Tubulin-Different-Phenotype (%),[11],62%
same,Total Cell Count,[11],73
same,Population Apoptotic (%),[12],54%
same,Population Fragmented Nuclei (%),[12],10%
same,Population Healthy Nuclei (%),[12],60%
same,Population Hoechst High Intensity Objects (%),[12],4%
same,Population Membrane Permeable-Phenotype (%),[12],36%
same,Population Mitochondria Different-Phenotype (%),[12],82%
same,Population Mitotic Cells (%),[12],45%
same,Population Normal (%),[12],95%
same,Population Pyknosed Nuclei (%),[12],29%
same,Population Tubulin-Different-Phenotype (%),[12],73%
same,Total Cell Count,[12],130

# Reference: ChEMBL document CHEMBL4689842, “EUbOPEN Chemogenomics Library wave 1” (2021)
